Entries after “also recorded” stand apart in the source; their conditions may differ.
How the values were obtained:
advanced solid tumours [1] = test: FDG-PET metabolic response; assay type: in vivo, human
Summary of the method: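 FDG-PET was done at screening/baseline, on day 10 of cycle 1 and on day 2 of cycle 3. Maximum SUV was summed across all target lesions (sSUVmax). A reduction of ⩾25% counted as objective metabolic response and an increase of ⩾25% as progression. Any new PET lesion counted as metabolic progression.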

[2] = Plasma pharmacokinetics of HSP990 after oral dosing; assay type: in vivo, human; details: for AUClast: day 22; for Cmax: steady state
Summary of the method: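 Oral dosing 30 min after a light breakfast, then a 3-h fast, with meal timing recorded. Plasma was assayed centrally by validated LC-MS/MS and analysed non-compartmentally. Day effect was tested by ANCOVA on log-transformed AUC and Cmax with a linear mixed-effect model.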

rats = details: preclinical pharmacology studies, ref Novartis, 2012; cited from earlier work
dogs = details: preclinical pharmacology studies, ref Novartis, 2012; cited from earlier work
HSP70 = HSP70 levels in PBMCs by ELISA; assay type: in vivo, human
[3] = system: patients with advanced solid tumours; test: Dose-limiting toxicities and MTD/RP2D determination; assay type: in vivo, human
Summary of the method: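 Oral capsules, once or twice weekly, in 28-day cycles under fasting conditions. Cohorts had at least three patients. A DLT was any clinically relevant AE or abnormal laboratory value in the first 28 days. A Bayesian logistic regression model with escalation with overdose control estimated the posterior probability of DLT at each dose level from cycle 1 data. MTD/RP2D was set from the model plus safety review by investigators.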

advanced solid tumours [4] = test: Tumour response according to RECIST version 1.0; assay type: in vivo, human
Summary of the method: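 Tumours were assessed radiologically at baseline, at the end of every two 28-day cycles and at the end of treatment. Response was classified per RECIST version 1.0. Patients had at least one measurable lesion at entry and received oral capsules once or twice weekly until progression, unacceptable toxicity or withdrawal.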

[5] = system: patients with advanced solid tumours; test: Safety: adverse events graded by NCI CTCAE version 3.0 in phase I study; assay type: in vivo, human
Summary of the method: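 Toxicity was graded by NCI CTCAE v3.0 during oral dosing in 28-day cycles. Assessments covered physical and neurological examination, vital signs, weight, performance status, and AEs/SAEs. Haematology, coagulation, biochemistry and urinalysis were done at baseline, on day 1 of every cycle, at the last visit and when clinically indicated. ECGs were done on day 1 of each cycle. ECHO/MUGA was done at baseline, at the end of cycles 2–4, then every other month. Data were summarised descriptively.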

[6] = rat model; preclinical; cited from earlier work
[7] = all patients (N=64), two patients

## COc1cccc(-c2cc(F)ccc2[C@H]2Cc3nc(N)nc(C)c3C(=O)N2)n1 [HSP990]
Advanced solid tumours [1]; 5 mg weekly
  Patients with ⩾25% reduction in sSUVmax of target lesions: 1 patient
Advanced solid tumours [1]; 25 mg twice weekly
  Patients with ⩾25% reduction in sSUVmax of target lesions: 3 patients
Advanced solid tumours [1]; 30 mg weekly
  Patients with ⩾25% reduction in sSUVmax of target lesions: 1 patient
Advanced solid tumours [1]; 50 mg weekly
  Patients with ⩾25% reduction in sSUVmax of target lesions: 6 patients
Advanced solid tumours [1]; all patients
  Complete metabolic response: No complete metabolic response
[2]; 25 mg twice-weekly
  AUClast: 14200 ng·h/mL
  Cmax: 232 ng/mL
[2]; 50 mg once-weekly
  AUClast: 7959 ng/mL
  Cmax: 552 ng/mL
[2]; both dosing schedules
  t1/2: ~20 h
[2]; both dosing schedules, postdose
  Time to peak concentrations: ~3 h
[2]; days 1 and 22 of cycle 1, multiple- or twice-weekly doses
  Drug accumulation: no drug accumulation
[2]; oral
  Apparent clearance: ~6.4 L/h
[2]; oral, apparent
  Volume of distribution: ~200 L
rats
  Effects on CNS: no effects on CNS
dogs
  Doses at which tremors and ataxia were observed: ≥ 2 mg/kg
HSP70; once-weekly administration, 2.5 to 60 mg
  HSP70 induction in PBMCs: tended to increase with dose across the 5 mg weekly to 30 mg weekly dose groups
HSP70; twice-weekly administration, 25 mg
  HSP70 induction in PBMCs: greater than that seen in once weekly 30 mg to 60 mg dose levels
[3]; 2.5 mg once weekly, 3 DLT evaluable patients
  Total no. of patients with DLTs: 0
[3]; 5 mg once weekly, 5 DLT evaluable patients
  Total no. of patients with DLTs: 0
[3]; 10 mg once weekly, 7 DLT evaluable patients
  Total no. of patients with DLTs: 0
[3]; 20 mg once weekly, 6 DLT evaluable patients
  Total no. of patients with DLTs: 0
[3]; 30 mg once weekly, 4 DLT evaluable patients
  Total no. of patients with DLTs: 0
[3]; 50 mg once a week, 22 patients
  Number of DLTs encountered: 5 DLTs
[3]; 50 mg once weekly, 22 DLT evaluable patients
  Total no. of patients with DLTs: 4
[3]; all dose levels and schedules
  Patients who experienced DLTs: seven
Advanced solid tumours [4]; all patients
  Partial or complete responses (RECIST): No objective responses were seen; also recorded: No partial or complete responses were observed
Advanced solid tumours [4]; all patients (N=64)
  Best overall response of stable disease: 25 patients
  Prolonged stable disease (⩾6 months), patients: 11%
  Stable disease as best overall response, patients: 39%
Advanced solid tumours [4]; twice-weekly dosing schedule (7 out of 11 patients)
  Stable disease as best overall response, patients: 64%
[5]; 2.5 mg once weekly
  Total no. of patients who discontinue HSP990 (cause) beyond cycle 1: 0
[5]; 5 mg once weekly
  Total no. of patients who discontinue HSP990 (cause) beyond cycle 1: 0
[5]; 10 mg once weekly
  Total no. of patients who discontinue HSP990 (cause) beyond cycle 1: 0
[5]; 20 mg once weekly
  Total no. of patients who discontinue HSP990 (cause) beyond cycle 1: 1 (digestive disorder)
[5]; 25 mg twice weekly
  Description of grade ⩾3 drug-related AEs beyond cycle 1: Diarrhoea
  Grade ⩾3 drug-related AEs beyond cycle 1: 2
  Total no. of patients who discontinue HSP990 (cause) beyond cycle 1: 0
[5]; 30 mg once weekly
  Total no. of patients who discontinue HSP990 (cause) beyond cycle 1: 0
[5]; 50 mg once weekly
  Grade ⩾3 drug-related AEs beyond cycle 1: 6
[5]; 60 mg once weekly
  Description of grade ⩾3 drug-related AEs beyond cycle 1: Diarrhoea
  Grade ⩾3 drug-related AEs beyond cycle 1: 3
  Total no. of patients who discontinue HSP990 (cause) beyond cycle 1: 2 (diarrhoea)
[5]; all patients (N=64)
  Adverse events requiring dose adjustment or study drug interruption, patients: 30%
  Discontinued treatment for AEs of any causality, patients: 14%
  Drug-related AE that led to study discontinuation, patients: 11%
  Drug-related abdominal pain, patients: 16%
  Drug-related anorexia, patients: 25%
  Drug-related diarrhoea, patients: 73%
  Drug-related dizziness, patients: 19%
  Drug-related insomnia, patients: 25%
  Drug-related nausea, patients: 22%
  Drug-related tremor, patients: 19%
  Drug-related vomiting, patients: 14%
[5]; [7]
  Grade 3 QTc prolongation, drug-related: 3%
  Grade 3 asthenia, drug-related: 3%
  Grade 3 hyponatremia, drug-related: 3%
  Grade 3 increased ALT and/or AST, drug-related: 3%
[5]; all patients, mostly due to AEs
  Dose delays: 22 patients
[5]; during and beyond cycle 1, all patients
  Neurotoxicities leading to study drug discontinuation, patients: 14%
[5]; on study and up to 28 days after the last dose
  Drug-related deaths: No drug-related deaths
[6]
  Distribution in brain tissues: highly distributed in the brain tissues
